Reference: ChEMBL document CHEMBL1177862, “Novel effects of glycyrrhetinic acid on the central nervous system tumorigenic progenitor cells: induction of actin disruption and tumor cell-selective toxicity” (Eur J Med Chem, 2010)
Structures can show the parent of a compound that is named as a salt.

How the values were obtained:
[1] = Antiproliferative activity against mouse r/m HM-SFME-1 cells after 24 hrs by MTT assay; assay type: functional, cell-based
How it was run: (§1)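 Cells were kept in DME/F-12 with insulin, transferrin and EGF on fibronectin-coated dishes at 37 C in 20% O2/5% CO2. They were seeded at 1 x 10^4 cells/well and dosed at half confluency for 24 h. Cell number was read by MTT. Runs were in triplicate, repeated at least three times, as mean SD. IC50 was derived from concentration-response data.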

[2] = Antiproliferative activity against mouse SFME cells after 24 hrs by MTT assay; assay type: cell-based; how it was run: as §1
[3] = Down regulation of beta-actin protein expression in mouse SFME cells at IC50 after 8 hrs by Western blotting; assay type: functional, cell-based
How it was run: (§2)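 They were run on SDS-PAGE, blotted to nitrocellulose and probed with mouse monoclonal anti-beta-actin, then AP-conjugated anti-mouse IgG1. GAPDH was the loading control. Bands were quantified by densitometry. Values are from at least 3 experiments, Student's t-test.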

[4] = Induction of F-actin disruption in mouse SFME cells assessed as F-actin extension at IC50 after 8 hrs by confocal laser scanning microscopy; assay type: functional, cell-based
How it was run: (§3)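 After 8 h treatment, cells were fixed in 3.7% formaldehyde/PBS and permeabilized with 0.1% Triton X-100. F-actin was labeled with rhodamine-phalloidin. Slides were mounted in anti-fade medium and imaged by confocal laser scanning or fluorescence microscopy for peripheral F-actin extensions and lamellipodia.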

[5] = Down regulation of beta-actin protein expression in mouse r/m HM-SFME-1 cells at IC50 after 8 hrs by Western blotting; assay type: functional, cell-based; how it was run: as §2
[6] = Induction of F-actin disruption in mouse r/m HM-SFME-1 cells assessed as disappearance of F-actin extension at IC50 after 8 hrs by confocal laser scanning microscopy; assay type: functional, cell-based; how it was run: as §3
[7] = Antiproliferative activity against mouse r/m HM-SFME-1 cells at 10 uM after 24 hrs by MTT assay; assay type: functional; how it was run: as §1

Compound | IC50 [1] [µM] | IC50 [2] [µM] | IC50 [3] | IC50 [4] | IC50 [5] | IC50 [6] | inhibition at 10 µM [7] [%]
Nc1ccn([C@@H]2O[C@H](CO)[C@@H](O)[C@@H]2O)c(=O)n1 [CYTARABINE] | 33.3 | 0.8 |  |  |  |  | 
COc1cccc2c1C(=O)c1c(O)c3c(c(O)c1C2=O)C[C@@](O)(C(=O)CO)C[C@@H]3O[C@H]1C[C@H](N)[C@H](O)[C@H](C)O1 [DOXORUBICIN HYDROCHLORIDE] | 64 | 0.8 |  |  |  |  | 
CC1(C)[C@@H](O)CC[C@]2(C)[C@H]3C(=O)C=C4[C@@H]5C[C@@](C)(C(=O)O)CC[C@]5(C)CC[C@@]4(C)[C@]3(C)CC[C@@H]12 [ENOXOLONE] | 7.3 | 18 | Not Active | Not Active | Active | Active | > 80
COc1cc([C@@H]2c3cc4c(cc3[C@@H](O[C@@H]3O[C@@H]5CO[C@@H](C)O[C@H]5[C@H](O)[C@H]3O)[C@H]3COC(=O)[C@H]23)OCO4)cc(OC)c1O [ETOPOSIDE] | 9 | 0.5 |  |  |  |  | 
O=c1[nH]cc(F)c(=O)[nH]1 [FLUOROURACIL] | 48.5 | 3.2 |  |  |  |  | 
